An excerpt weighted towards active compounds, which were near 12% of everything screened.
Cl transport mod = KCC2 (human) Cl- transport modulation; Q9H2X9; KCC2 cells, thallium flux FluoZin-2 fluorescence; B-score of Tl+ flux slope (higher = more flux/activation; lower = inhibition) at 10 µM; 190,000 tested, 2.2% active;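 active = thallium flux slope and its plate-corrected score both differing from the plate sample mean at a set confidence after two filtering rounds, in either direction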;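 also: slope of fluorescence scaled to starting intensity during 10 to 20 s after thallium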
Target sequence (Q9H2X9 whole entry, looked up): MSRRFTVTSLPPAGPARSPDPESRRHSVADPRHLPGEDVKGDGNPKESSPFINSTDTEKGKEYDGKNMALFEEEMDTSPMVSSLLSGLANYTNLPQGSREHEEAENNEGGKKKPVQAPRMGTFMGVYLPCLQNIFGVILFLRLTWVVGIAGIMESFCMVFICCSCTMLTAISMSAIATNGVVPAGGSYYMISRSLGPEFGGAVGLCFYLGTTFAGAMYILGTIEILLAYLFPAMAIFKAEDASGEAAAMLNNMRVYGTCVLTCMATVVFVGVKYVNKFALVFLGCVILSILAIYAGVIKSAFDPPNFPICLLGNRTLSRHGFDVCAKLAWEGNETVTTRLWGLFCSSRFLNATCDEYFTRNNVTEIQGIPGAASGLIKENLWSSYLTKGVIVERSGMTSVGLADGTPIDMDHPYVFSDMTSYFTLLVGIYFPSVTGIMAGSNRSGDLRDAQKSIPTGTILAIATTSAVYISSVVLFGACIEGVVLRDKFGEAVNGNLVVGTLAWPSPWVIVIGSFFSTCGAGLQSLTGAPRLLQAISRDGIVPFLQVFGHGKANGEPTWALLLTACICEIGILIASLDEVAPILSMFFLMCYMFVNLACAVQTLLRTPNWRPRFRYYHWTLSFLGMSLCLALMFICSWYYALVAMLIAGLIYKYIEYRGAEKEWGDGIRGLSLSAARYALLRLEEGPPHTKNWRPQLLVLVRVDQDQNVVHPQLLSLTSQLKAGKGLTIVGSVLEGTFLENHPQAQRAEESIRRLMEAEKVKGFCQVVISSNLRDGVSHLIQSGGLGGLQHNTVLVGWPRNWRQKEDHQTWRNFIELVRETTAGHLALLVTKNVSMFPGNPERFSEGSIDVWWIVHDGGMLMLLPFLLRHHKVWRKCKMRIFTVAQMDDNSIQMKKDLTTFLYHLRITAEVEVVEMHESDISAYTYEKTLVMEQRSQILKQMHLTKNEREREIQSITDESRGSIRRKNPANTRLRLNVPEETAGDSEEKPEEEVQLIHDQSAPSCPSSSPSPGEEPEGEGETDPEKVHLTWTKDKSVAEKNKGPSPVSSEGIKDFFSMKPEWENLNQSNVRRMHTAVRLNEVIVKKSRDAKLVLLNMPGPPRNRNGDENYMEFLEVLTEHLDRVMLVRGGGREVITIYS
ROMK mod = human ROMK K+ channel modulation, primary screen; Tet-inducible ROMK, thallium flux fluorescence; actives lie on both sides; B-score at 10 µM; 130,000 tested, 2% active;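 active = signal ratio slope over the read window, or its plate-corrected B-score, at least 3 SD from the plate mean, either direction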;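 also: B-score of the F/F0 ratio slope over 7 to 12 s after thallium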
Diaphorase act = activates diaphorase or chemically reduces, flagging diaphorase assay artifacts; Diaphorase/resazurin coupled assay, resorufin fluorescence, 16 min; stronger effect = higher value; 1 = vehicle wells, 0 = NADH-free wells; activation factor at 20 µM; 190,000 tested, 0.005% active;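 active = diaphorase activity raised at least twofold by the compound at 20 µM; inactive = activation factor below 2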
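Material: purified diaphorase enzyme from Clostridium kluyveri / Medium: HEPES pH 7.4 buffer with MgCl2 and Tween 20 / Schedule: enzyme reaction of 16 min at room temperature / Measured by: resorufin fluorescence, excitation 544 nm, emission 590 nm / Evaluation: rise in resorufin formation, marking diaphorase activation or chemical reduction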
WT yeast gro inh = growth inhibition of WT yeast, mitochondrial fusion screen; 190,000 tested, 2.1% active; mitochondrial fusion phenotypic screen, WT strain; inhibition, % at 10 µM; in the data active = inhibition above about 58%; tested in S. cerevisiae
Lmaj promast = reduces viability of Leishmania major promastigotes; resazurin fluorescence viability; inhibition, % at 10 µM; 200,000 tested, 9% active; AID 1063; in the data active = inhibition above about 50%;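 also: promastigotes grown with compound for 44 hours at 28 °C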
Diaph inh CS = counter-screen for diaphorase-based assays: diaphorase inhibitors and chemical oxidizers; inhibition, % at 20 µM; 190,000 tested, 0.69% active; diaphorase resazurin-to-resorufin fluorescence, NADH, 16 min; bacterial (C. kluyveri) enzyme, not human;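 active = primary screen inhibition at 20 µM above a set limit, cut at about 50% in these data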;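 also: plate controls were DMSO with full reaction for no effect and wells lacking NADH for full effect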
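Assay system – diaphorase enzyme from Clostridium kluyveri · Amount – diaphorase 0.14 U/mL (working solution) · Times – reaction incubation of 16 min at room temperature · Controls – No-NADH positive control and DMSO neutral control · Signal – resorufin fluorescence 544/590 nm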
KCC2 secondary = KCC2 (human) modulation, secondary assay; AID 1713; HEK293-KCC2, thallium flux, FluoZin2 fluorescence; stronger effect = higher value; shares compounds with Cl transport mod; normalised thallium flux (F/F0 slope) at 10 µM; 3,700 tested, 15% active;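 active = thallium flux slope above the same plate's solvent-only control mean plus 3 SD; inconclusive = the two replicate wells disagree; inactive = no significant difference from solvent-only control wells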
KCC2 bumet counter = thallium flux persisting under bumetanide in KCC2 cells, counter-screen secondary assay | HEK293-KCC2 + bumetanide/ouabain, thallium flux FluoZin2; stronger effect = higher value | shares compounds with Cl transport mod | 3,700 tested, 49% active | AID 1714 | normalized thallium flux at 10 µM;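 active = thallium entry rate above the same plate's blocked-transporter control wells by more than 3 SD; inconclusive = the two repeat wells disagree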;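 also: raw slope of fluorescence over initial fluorescence between 10 and 20 s after thallium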
KCC2 sec2 = confirmation of human KCC2 transport modulators; HEK293-KCC2, thallium flux FluoZin2 fluorescence; actives lie on both sides; F/F0 rise rate, 10–20 s post-thallium; 3,700 tested, 23% active; normalized thallium flux at 10 µM; shares compounds with Cl transport mod;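 active = thallium flux slope more than 3 SD above or below the plate's solvent-only control mean, mostly below; inconclusive = the two repeat wells disagreed; inactive = no significant shift from solvent-only controls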;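 also: raw slope with 0.1% DMSO as baseline and bumetanide as block control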
HEK counter1 = counter-screen for KCC2 modulators: effect in parental HEK293 cells; thallium flux rate (normalised fluorescence) at 10 µM; 3,700 tested, 46% active; shares compounds with Cl transport mod; thallium flux FluoZin2, ouabain; baseline-ratio fluorescence slope, 10–20 s after thallium;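 active = thallium flux rate significantly above the same plate's solvent-only control wells, beyond their mean plus 3 SD; inconclusive = the two replicate wells gave conflicting results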
KCC2 ouabain = KCC2 (human) modulation, ouabain retest | HEK293-KCC2, thallium flux FluoZin2 fluorescence; bidirectional: low = inhibitor, high = activator | 3,700 tested, 48% active | raw Tl+ flux slope (below DMSO = inhibition, above = activation) at 10 µM | AID 1717 | shares compounds with Cl transport mod;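 active = thallium flux slope beyond 3 SD from same-plate DMSO control mean in most replicates, usually higher, sometimes lower; inconclusive = repeat tests gave conflicting results; inactive = no significant difference from controls in most replicates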;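 also: slope of initial-normalized fluorescence between seconds 10 and 20 after thallium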
HEK293 Tl flux2 = acts in parental HEK cells, second KCC2 counter-screen | AID 1718 | HEK293 parental, thallium flux FluoZin-2 fluorescence slope | shares compounds with Cl transport mod | 3,700 tested, 33% active | thallium flux slope at 10 µM;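 active = thallium flux slope above the same plate's solvent-control mean plus 3 SD in both duplicate wells; inconclusive = duplicate wells that disagreed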;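 also: run without ouabain in cells lacking the KCC2 cotransporter; slope of fluorescence scaled to its starting value between 10 and 20 s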
Numbers without * were called inactive.

How did CCCc1c(C)nn(-c2ncccc2[N+](=O)[O-])c1C do in these assays?
Cl transport mod: 0.0038; ROMK mod: -1.1; Diaphorase act: 1.1; WT yeast gro inh: 3; Lmaj promast: -5; Diaph inh CS: -12

What do the screens show for `CN1CCCN(Cc2ccccc2C(F)(F)F)CC1`?
Cl transport mod: 1.2; ROMK mod: -0.36; Diaphorase act: 0.8; WT yeast gro inh: 3; Lmaj promast: 3; Diaph inh CS: 22

How did CCCCNC(=S)N/N=C/c1cc(C)ccc1C do in these assays?
Cl transport mod: 4.3*; ROMK mod: 0.5; Diaphorase act: 0.8; WT yeast gro inh: 66*; Lmaj promast: -4; Diaph inh CS: 25; KCC2 secondary: inconclusive; KCC2 bumet counter: 0.0091*; KCC2 sec2: 0.035; HEK counter1: 0.012*; KCC2 ouabain: inconclusive; HEK293 Tl flux2: 0.014*

How did COc1cccc(-c2nc(COc3ccc(Cl)cc3Cl)no2)c1 do in these assays?
Cl transport mod: 0.75

What do the screens show for `CCCCC(=O)NNC(=S)NC(=O)c1ccc(C)cc1`?
Cl transport mod: 39*; ROMK mod: 1.8; Diaphorase act: 0.7; WT yeast gro inh: 42; Lmaj promast: 2; Diaph inh CS: 32; KCC2 secondary: 0.025*; KCC2 bumet counter: 0.064*; KCC2 sec2: 0.053*; HEK counter1: 0.052*; KCC2 ouabain: 0.052*; HEK293 Tl flux2: 0.056*

Results for N#CCCn1cc(C(=O)Nc2ccc(C(=O)O)cc2)c(-c2ccc([N+](=O)[O-])cc2)n1 ?
Cl transport mod: 0.72; ROMK mod: 1.9; Diaphorase act: 0.9; WT yeast gro inh: 10; Lmaj promast: -1; Diaph inh CS: 11

What do the screens show for `Cc1ccc(S(=O)(=O)Nc2c(C)nc3nc[nH]n3c2=O)c(C)c1`?
Cl transport mod: -0.004; Diaphorase act: 0.9; WT yeast gro inh: -22; Lmaj promast: -6; Diaph inh CS: 9

What do the screens show for `COc1ccc(CN(Cc2ccccn2)C(=O)CN2C(=O)COc3ccccc32)cc1`?
Cl transport mod: -2.8*; ROMK mod: -2.1; Diaphorase act: 0.8; WT yeast gro inh: -15; Lmaj promast: 5; Diaph inh CS: 22; KCC2 secondary: 0.0069; KCC2 bumet counter: 0.0045; KCC2 sec2: 0.024*; HEK counter1: 0.0075; KCC2 ouabain: 0.017*; HEK293 Tl flux2: 0.01

What do the screens show for `Cc1onc(-c2ccccc2)c1C(=O)NC(=S)NNC(=O)c1ccco1`?
Cl transport mod: 6.6*; KCC2 secondary: 0.018; KCC2 bumet counter: 0.014*; KCC2 sec2: 0.03; HEK counter1: 0.014*; KCC2 ouabain: 0.021; HEK293 Tl flux2: 0.015*

Results for CN(C)C(CNc1ncnc2sccc12)c1cccs1 (stereo not given) ?
Cl transport mod: 1.1; ROMK mod: -1.7; Diaphorase act: 1; WT yeast gro inh: 1; Lmaj promast: 18; Diaph inh CS: -1

How did CCn1c(SCC(=O)Nc2nc3ccccc3s2)nc2c(c1=O)SC(C)C2 (stereo not given) do in these assays?
Cl transport mod: -4.1*; Diaphorase act: 0.8; WT yeast gro inh: 5; Lmaj promast: 26; Diaph inh CS: 21; KCC2 secondary: 0.0072; KCC2 bumet counter: 0.0052; KCC2 sec2: 0.03; HEK counter1: 0.0057*; KCC2 ouabain: 0.02*; HEK293 Tl flux2: 0.0091

Results for Cc1ccc(NC(=O)/C(=C/c2cccs2)NC(=O)c2ccco2)cc1 ?
Cl transport mod: -0.69; Diaphorase act: 0.9; WT yeast gro inh: 10; Lmaj promast: -3; Diaph inh CS: 12

Results for COc1cc(NC(=O)CSc2nccc(C)n2)c(C)cc1[N+](=O)[O-] ?
Cl transport mod: -0.43; ROMK mod: -1; Diaphorase act: 0.9; WT yeast gro inh: -8; Lmaj promast: 1; Diaph inh CS: 11

What do the screens show for `CCC(=O)Nc1ccc(C(=O)NNC(=O)c2cc(OC)c(OC)c(OC)c2)cc1`?
Cl transport mod: 1.3; ROMK mod: 0.97; Diaphorase act: 0.9; WT yeast gro inh: 9; Lmaj promast: -3; Diaph inh CS: 11

What do the screens show for `CN1C(C(=O)NCc2ccccc2)CC2Cn3c(nc4cc(Cl)c(Cl)cc43)C21` (stereo not given)?
Cl transport mod: -3.2*; KCC2 secondary: 0.017; KCC2 bumet counter: 0.0045; KCC2 sec2: 0.022*; HEK counter1: 0.007; KCC2 ouabain: 0.014; HEK293 Tl flux2: 0.01

Results for CC1CN(c2nc3ccccn3c(=O)c2/C=C(\C#N)C(=O)N2CCOCC2)CC(C)O1 (stereo not given) ?
Cl transport mod: 0.61

Results for C[C@]12CC[C@@H]3c4ccc(O)cc4CC[C@H]3[C@@H]1CCC2=O ?
Cl transport mod: -0.45; ROMK mod: -1.2; Diaphorase act: 1; WT yeast gro inh: -8; Lmaj promast: -5; Diaph inh CS: 5

Results for NC(=O)SCC(=O)Nc1ccc(Cl)c(Cl)c1 ?
ROMK mod: -2.9; Diaphorase act: 0.6; WT yeast gro inh: 12; Lmaj promast: 98*; Diaph inh CS: 42; KCC2 secondary: 0.0073; KCC2 bumet counter: 0.013*; KCC2 sec2: 0.026*; HEK counter1: 0.01*; KCC2 ouabain: 0.019; HEK293 Tl flux2: inconclusive

How did COCCCNC(=S)NNC(=O)c1csc(C)n1 do in these assays?
Cl transport mod: 1.5; ROMK mod: -0.095
